These results are taken from ChEMBL document CHEMBL3351639, “Fluorinated analogues of marsanidine, a highly α2-AR/imidazoline I1 binding site-selective hypotensive agent. Synthesis and biological activities” (Eur J Med Chem, 2014).

The subject of assay [1] is Rattus norvegicus. As to the kind of experiment: Hypotensive activity in anesthetized Wistar rat assessed as time required for maximal reduction in mean arterial blood pressure at 0.1 mg/kg, iv. It is filed as functional. The procedure, abridged: (§1)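 Male Wistar rats (200–290 g) anaesthetized with thiopental 70 mg/kg i.p., maintained at 30 µg/kg/min; body temperature 36–37 °C. Carotid catheter recorded MAP and HR; jugular catheter for infusion. After 40 min of saline/thiopental infusion (1.2 ml/h), 0.1 mg/kg given as i.v. bolus (time 0). Signals sampled at 100 Hz. Maximal change from time 0 over 60 min, and its time, recorded. Saline vehicle control; n = 4–5.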

Assay [2] deals with Rattus norvegicus. As to the kind of experiment: Hypotensive activity in anesthetized Wistar rat assessed as maximal reduction in mean arterial blood pressure at 0.1 mg/kg, iv measured during 60 mins post dose. It is filed as functional. An outline of the steps: as §1
Assay [3] has as its target T1, Adrenergic receptor alpha-1 (Rattus norvegicus, UniProt P15823+P23944+P43140).
T1 sequence (P15823 whole entry): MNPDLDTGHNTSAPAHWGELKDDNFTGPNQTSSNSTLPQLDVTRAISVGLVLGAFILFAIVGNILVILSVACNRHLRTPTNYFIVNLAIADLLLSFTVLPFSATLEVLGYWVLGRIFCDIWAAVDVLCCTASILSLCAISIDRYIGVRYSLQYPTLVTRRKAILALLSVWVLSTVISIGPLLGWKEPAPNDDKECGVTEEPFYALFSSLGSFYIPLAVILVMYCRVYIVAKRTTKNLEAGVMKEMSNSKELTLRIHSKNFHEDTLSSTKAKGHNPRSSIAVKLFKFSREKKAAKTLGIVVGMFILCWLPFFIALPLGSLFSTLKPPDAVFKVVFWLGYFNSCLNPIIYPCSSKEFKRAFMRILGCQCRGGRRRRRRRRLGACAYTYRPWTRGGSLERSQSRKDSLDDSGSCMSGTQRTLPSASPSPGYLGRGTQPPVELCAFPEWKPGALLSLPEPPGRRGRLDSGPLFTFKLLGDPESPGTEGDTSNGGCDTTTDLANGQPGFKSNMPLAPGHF
T1 sequence (P23944 whole entry): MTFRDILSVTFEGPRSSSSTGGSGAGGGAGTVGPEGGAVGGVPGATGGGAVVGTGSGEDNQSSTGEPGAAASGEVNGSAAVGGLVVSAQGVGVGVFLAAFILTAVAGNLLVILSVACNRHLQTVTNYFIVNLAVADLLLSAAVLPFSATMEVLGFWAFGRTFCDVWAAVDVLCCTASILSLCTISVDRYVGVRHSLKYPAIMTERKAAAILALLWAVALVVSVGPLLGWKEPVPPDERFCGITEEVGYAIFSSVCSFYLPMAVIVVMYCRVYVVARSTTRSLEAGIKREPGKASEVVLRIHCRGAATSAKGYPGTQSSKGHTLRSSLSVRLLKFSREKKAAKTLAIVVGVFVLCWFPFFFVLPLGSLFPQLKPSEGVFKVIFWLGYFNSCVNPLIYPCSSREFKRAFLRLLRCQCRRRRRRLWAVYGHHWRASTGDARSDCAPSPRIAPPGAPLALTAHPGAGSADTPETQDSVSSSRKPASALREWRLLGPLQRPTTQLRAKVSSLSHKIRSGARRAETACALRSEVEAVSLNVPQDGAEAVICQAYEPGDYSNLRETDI
T1 sequence (P43140 whole entry): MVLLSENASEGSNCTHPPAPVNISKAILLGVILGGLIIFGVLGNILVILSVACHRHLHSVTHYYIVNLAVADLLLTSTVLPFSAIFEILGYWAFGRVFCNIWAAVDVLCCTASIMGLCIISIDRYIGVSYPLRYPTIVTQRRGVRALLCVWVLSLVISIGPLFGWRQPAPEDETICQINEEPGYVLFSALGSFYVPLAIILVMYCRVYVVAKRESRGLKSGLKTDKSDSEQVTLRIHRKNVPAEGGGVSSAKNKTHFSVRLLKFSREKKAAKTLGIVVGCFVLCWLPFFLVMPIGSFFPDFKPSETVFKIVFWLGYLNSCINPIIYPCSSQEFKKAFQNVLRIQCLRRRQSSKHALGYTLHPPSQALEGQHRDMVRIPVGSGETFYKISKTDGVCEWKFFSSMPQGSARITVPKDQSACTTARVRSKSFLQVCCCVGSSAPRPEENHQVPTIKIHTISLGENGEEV
Briefly: Displacement of [3H]prazosin from alpha1-adrenoceptor in Sprague-Dawley rat brain membranes after 45 mins by liquid scintillation counting. It is filed as cell membranes, Membrane. An outline of the steps: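 Crude P2 membranes from brains of male Sprague-Dawley rats (250–280 g), 0.2–0.3 mg protein. Radioligand 1 nM [3H]RX821002 (α2) or [3H]prazosin (α1); 11 concentrations of compound, 0.1 nM–100 µM. Non-specific binding: 10 µM rauwolscine (α2) or 10 µM phenylephrine (α1). Triplicate incubation, RT, 45 min. PEI-soaked glass-fibre filtration, then scintillation counting. Ki by Cheng-Prusoff; 3–4 experiments, or one for low-affinity compounds.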
A general note: In a radioligand displacement assay an active substance lowers the binding of a labelled ligand.

For assay [4], the system named is Rattus norvegicus. As to the kind of experiment: Cardiovascular activity in anesthetized Wistar rat assessed as maximal reduction in heart rate at 0.1 mg/kg, iv measured during 60 mins post dose. Type of assay: functional. An outline of the steps:
as §1

The target in assay [5] is T2, Alpha-2C adrenergic receptor (Homo sapiens, UniProt P18825).
T2 sequence (P18825 whole entry): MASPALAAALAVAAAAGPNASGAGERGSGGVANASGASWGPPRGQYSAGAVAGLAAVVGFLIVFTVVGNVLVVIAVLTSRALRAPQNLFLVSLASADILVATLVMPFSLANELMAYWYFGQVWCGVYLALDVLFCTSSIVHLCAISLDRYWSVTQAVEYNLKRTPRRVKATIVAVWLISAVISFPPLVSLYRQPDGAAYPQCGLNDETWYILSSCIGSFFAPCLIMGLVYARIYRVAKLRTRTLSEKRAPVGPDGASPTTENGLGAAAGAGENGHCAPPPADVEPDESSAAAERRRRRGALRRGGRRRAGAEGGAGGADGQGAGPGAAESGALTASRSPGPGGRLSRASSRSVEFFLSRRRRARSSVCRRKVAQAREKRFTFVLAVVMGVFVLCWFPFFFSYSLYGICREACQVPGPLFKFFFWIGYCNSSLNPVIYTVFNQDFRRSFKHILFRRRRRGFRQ
Briefly: Displacement of [3H]RS-79948-197 from human alpha2C adrenoceptor expressed in CHO-K1 cells after 45 mins by liquid scintillation counting. It is filed as cell-based. The procedure, abridged: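 Membranes from CHO-K1 cells stably expressing each human α2-AR subtype (6–10 µg protein). Used 0.2 nM [3H]RS-79948-197 and 8 serial dilutions of competitor in 50 mM potassium phosphate, pH 7.4. Non-specific binding defined with 100 µM oxymetazoline. Filtration, then scintillation counting. Run in duplicate, at least 3 repeats. One-site nonlinear fit; IC50 converted to Ki by Cheng-Prusoff.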

For `Fc1ccc2cnn(CC3=NCCN3)c2c1`, the Time in assay [1] was 36 min. Besides, the Activity in assay [2] was 12.7 mmHg; in assay [4], 52 bpm. The compound also returned a Ki in assay [3] of 518.3 nM.

With `Fc1ccc2cnn(N=C3NCCN3)c2c1`, the Ki turned out to be 600 nM in assay [5] and 918.3 nM in assay [3]. Moreover, the Time in assay [1] is given as 35 min. Besides, the Activity in assay [2] was determined as 36 mmHg; in assay [4], 118 bpm.

Take `Fc1cccc2cnn(N=C3NCCN3)c12`: the inhibition constant (Ki) in assay [5] was determined as 1200 nM; in assay [3] it was 1625 nM. For the same compound, in assay [1], the Time came out at 33 min. The Activity came to 59.4 mmHg in assay [2] and 128 bpm in assay [4].

In the case of `Fc1ccc2c(cnn2CC2=NCCN2)c1`, the Time in assay [1] is recorded as 40 min. Besides, the Activity in assay [2] amounted to 7.2 mmHg; in assay [4], 12 bpm. The same compound came in with a Ki in assay [3] of 476.3 nM.

Take `Fc1ccc2c(cnn2N=C2NCCN2)c1`: in assay [1], the Time turned out to be 11 min. Besides, the Activity in assay [2] was 8.6 mmHg; in assay [4], 61 bpm. Moreover, the Ki in assay [3] is 2320 nM.

One may read the Ki as a dissociation constant, usually derived from enzyme kinetics or from competition with a known ligand.
